The source made the active and inactive calls.
Experiments:
Shigella flexneri = assay: Antibacterial activity against Shigella flexneri ATCC 12022 after 18 hrs; type: functional, organism-based
In short: (§1)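 Bacterial cells suspended in Mueller-Hinton broth at a final density of […]. Incubated aerobically with compounds in DMSO at 37 °C for 18 h, alongside DMSO-only blank cultures and an ofloxacin positive control. MIC taken as the lowest concentration giving complete inhibition of visible growth.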

Kocuria rhizophila = assay: Antibacterial activity against Micrococcus luteus ATCC 9341 after 18 hrs; type: functional; conditions: DC2201; in short: as §1
Staphylococcus aureus = assay: Antibacterial activity against Staphylococcus aureus ATCC 25923 after 18 hrs; type: functional, organism-based; in short: as §1
Trichophyton rubrum = assay: Antifungal activity against Trichophyton rubrum ATCC 10218 after 48 hrs; type: functional, organism-based
In short: (§2)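 Fungi grown in Sabouraud dextrose broth with compounds for 48 h at 37 °C. Blank cultures received a limited amount of DMSO. Amphotericin B, dissolved in DMSO, served as the positive control.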

Pseudomonas aeruginosa = assay: Antibacterial activity against Pseudomonas aeruginosa ATCC 14502 after 18 hrs; type: functional, organism-based; in short: as §1
[1] = test system: Staphylococcus epidermidis; assay: Antibacterial activity against Staphylococcus epidermidis ATCC 12228 after 18 hrs; type: functional, organism-based; in short: as §1
Bacillus subtilis = assay: Antibacterial activity against Bacillus subtilis ATCC 6633 after 18 hrs; type: functional, organism-based; in short: as §1
Escherichia coli = assay: Antibacterial activity against Escherichia coli ATCC 25922 after 18 hrs; type: functional, organism-based; in short: as §1
Candida albicans = assay: Antifungal activity against Candida albicans ATCC 1600 after 48 hrs; type: functional, organism-based; in short: as §2
Saccharomyces = assay: Antifungal activity against Saccharomyces sake ATCC 26421 after 48 hrs; type: functional, organism-based; in short: as §2
Nannizzia gypsea = assay: Antifungal activity against Microsporum gypseum ATCC 14683 after 48 hrs; type: functional, organism-based; in short: as §2

Measured: Activity

COC(=O)C[C@H]1C(C)(C)[C@H](OC(=O)C(C)C)[C@@H]2C=C3[C@H]([C@H](OC(C)=O)C[C@]4(C)[C@H]3CC(=O)O[C@H]4c3ccoc3)[C@@]1(C)C2=O
inactive: all assays above

COC(=O)C[C@H]1C(C)(C)[C@H](O)[C@@H]2C=C3[C@H]([C@H](OC(C)=O)C[C@]4(C)[C@H]3CC(=O)O[C@H]4c3ccoc3)[C@@]1(C)C2=O
inactive: all assays above

COC(=O)C[C@H]1C(C)(C)[C@H](OC(=O)C(C)C)[C@]2(O)C=C3C4=CC(=O)O[C@@H](c5ccoc5)[C@]4(C)CC[C@@H]3[C@@]1(C)C2=O
inactive: all assays above

CC(=O)O[C@@H]1C[C@H](O)[C@]2(C)[C@H]3CC[C@@]4(C)[C@H](c5ccoc5)OC(=O)[C@H]5O[C@]54[C@]3(C)[C@H](OC(C)=O)C[C@H]2C1(C)C
inactive: all assays above

C=C1[C@@H]2CC[C@@]3(C)[C@H](c4ccoc4)OC(=O)C[C@]13O[C@H]1CC(=O)C(C)(C)[C@H](CC(=O)OC)[C@]12C
inactive: all assays above

CC(=O)O[C@H]1C[C@@H](OC(C)=O)C(C)(C)[C@@H]2C[C@@H](O)[C@]3(C)[C@H](CC[C@@]4(C)[C@H](c5ccoc5)OC(=O)[C@H]5O[C@@]534)[C@@]12C
inactive: all assays above

CC1(C)[C@H](O)C[C@H](O)[C@]2(C)[C@H]3CC[C@@]4(C)[C@H](c5ccoc5)OC(=O)[C@H]5O[C@]54[C@]3(C)[C@H](O)C[C@@H]12
inactive: all assays above

COC(=O)C[C@H]1C(C)(C)C(=O)[C@@H]2C[C@]3(O)C4=CC(=O)O[C@@H](c5ccoc5)[C@]4(C)CC[C@@H]3[C@@]1(C)C2=O
inactive: all assays above

COC(=O)C[C@H]1C(C)(C)[C@H](OC(C)=O)[C@]2(O)C=C3C4=CC(=O)O[C@@H](c5ccoc5)[C@]4(C)CC[C@@H]3[C@@]1(C)C2=O
inactive: all assays above

COC(=O)C[C@H]1C(C)(C)[C@H](OC(=O)c2ccccc2)[C@]2(O)CC3=C4CC(=O)O[C@@H](c5ccoc5)[C@]4(C)CC[C@@H]3[C@@]1(C)C2=O
inactive: all assays above

CC(=O)O[C@H]1C[C@@H](O)C(C)(C)[C@@H]2C[C@@H](OC(C)=O)[C@]3(C)[C@H](CC[C@@]4(C)[C@H](c5ccoc5)OC(=O)[C@H]5O[C@@]534)[C@@]12C
inactive: all assays above

C=C1[C@@H]2CC[C@@]3(C)[C@H](c4ccoc4)OC(=O)C[C@]13O[C@H]1CC(=O)C(C)(C)[C@H](C(O)C(=O)OC)[C@]12C (some centres not stated)
inactive: all assays above

Reference: ChEMBL document CHEMBL1153729, “Structurally diverse limonoids from the fruits of Swietenia mahagoni” (2009)
